Consider 5 molecules from PMC3065020 (Journal of nuclear medicine : official publication, Society …, 2009).

Data set [1] addresses T1, Aβ aggregates in postmortem AD brain homogenates (Homo sapiens, UniProt P05067). As to the kind of experiment: Competitive binding assay against ^18F-AV-45 in postmortem AD brain homogenates. The following applies: read-out: Inhibition constant (Ki) against binding of ^18F-AV-45 to Aβ aggregates, radioligand ^18F-AV-45, 2 h at 37°C.
The nature of the next data set: In vivo biodistribution. More on the design: species or system mouse. The note with it: for Brain uptake at 2 min after injection / Brain uptake at 60 min after injection: intravenous tracer dose of the metabolite; for Brain concentration at 2 min / Brain concentration at 60 min: intravenous. The procedure, abridged:
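CD-1 mice (20–26 g, male and female) received 370 kBq (10 µCi) of radiotracer in 10% ethanol/90% saline with 0.5% ascorbic acid by tail vein. Mice were killed by cardiac puncture under isoflurane at 2, 60, 120 and 180 min, with 3 animals per time point. Organs were weighed and γ-counted, and percentage dose was calculated against diluted aliquots of the injectate. Separately prepared labelled metabolites were also tested in healthy mice.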

Data set [2] can be described thus: In vivo metabolism in mice. The procedure, abridged:
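Healthy mice received 370–555 MBq (10–15 mCi) of radiotracer by tail vein and were killed at 2, 10, 30 or 60 min. Plasma was separated by centrifugation (3,000 rpm, 2 min) and mixed with an equal volume of acetonitrile. After spinning at 5,000 rpm for 5 min, the supernatant was run on C18 HPLC (0.1% TFA water/acetonitrile gradient, 1 mL/min) with radioactivity detection. Metabolites were identified by LC/MS.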

The target of data set [3] is Aβ plaques in AD brain sections (Homo sapiens, UniProt P05067). The experiment in a line: In vitro autoradiography of postmortem human brain sections. It is filed as binding. The following applies: tracer 0.3 nM, 1 h. Summed up: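 Frozen brains from AD and control subjects were cut into 20-µm sections. Sections were incubated for 1 h with 0.3 nM radiotracer in 40% ethanol. They were then washed twice for 2 min in saturated Li2CO3 in 40% ethanol, once for 2 min in 40% ethanol, and rinsed in water for 30 s. Dried sections were exposed to film for 12–18 h, and the images were digitized.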
Sequence of Aβ plaques in AD brain sections (P05067 672-713 limits assumed): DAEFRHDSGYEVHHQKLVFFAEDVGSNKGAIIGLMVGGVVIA

Data set [4] has as its target T1, Aβ aggregates in postmortem AD brain homogenates. The experiment in a line: Saturation binding of ^18F-AV-45 in postmortem AD brain homogenates. Summed up:
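Gray matter from frozen AD brains was homogenized in PBS, diluted to 50–100 mg/mL and stored at −80°C. Saturation binding was run on 4 different AD brain homogenates. Binding was analysed by Scatchard plot with nonlinear regression, and Bmax was expressed as fmol/mg protein.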

Data set [5] shares this target. It is filed as binding.
Data set [6] can be described thus: Small-animal PET of monkey brain. It is filed as in vivo, rhesus monkey. Summed up:
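A young adult female rhesus monkey (6.65 kg) was intubated and kept under isoflurane, with a hindlimb venous catheter. After a transmission scan, it received 173.9 MBq (4.7 mCi; 71,262 MBq/mmol) of radiotracer in 3 mL of 95% saline/5% ethanol as a 1-min bolus. Emission data were collected for 90 min, corrected for attenuation and scatter, and reconstructed by 3D MAP. Manual volumetric ROIs (striatum, thalamus, cortex, white matter), drawn on the summed 60–90-min image, gave time–activity curves.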

T1 sequence (P05067 672-713 limits assumed): as above

Broadly, the Ki is the dissociation constant of the complex between target and ligand, obtained from inhibition or displacement. As for `CC(=O)N(C)c1ccc(/C=C/c2ccc(OCCOCCOCCF)nc2)cc1` [^18F-AV-267], the Ki in data set [1] came to 398 ± 45 nM.
`CC(=O)N(C)c1ccc(/C=C/c2ccc(OCCOCCOCC[18F])nc2)cc1` [^18F-AV-267]: in “In vivo biodistribution” (healthy mice), the “Brain uptake at 2 min after injection” value worked out at 3.3 %ID/g and the “Brain uptake at 60 min after injection” value is reported as 1.8 %ID/g.
For the molecule `CNc1ccc(/C=C/c2ccc(OCCOCCOCC[18F])nc2)cc1` [^18F-AV-45, (E)-4-(2-(6-(2-(2-(2-^18F-fluoroethoxy)ethoxy)ethoxy)pyridin-3-yl)vinyl)-N-methyl benzenamine], the “Brain concentration at 2 min” value worked out at 6.23 %ID/g in the data set “In vivo biodistribution” (female healthy mice, 2 min after administration (peak)) and 7.33 %ID/g in “In vivo biodistribution” (male healthy mice, 2 min after administration). Moreover, the “Brain concentration at 60 min” value was 1.84 %ID/g in “In vivo biodistribution” (female healthy mice) and 1.88 %ID/g in the data set “In vivo biodistribution” (male healthy mice). Further, the “Initial brain uptake of parent relative to either of its metabolites” value in the data set “In vivo biodistribution” (healthy mice, initial uptake) worked out at 1.5 fold. Besides, in data set [2] (intravenous, estimated), the “Biologic T1/2 in mouse plasma” value is reported as “less than 30 min”. Further, the “Parent remaining in plasma” value in data set [2] (mouse plasma, 30 min after intravenous injection) is listed as 30%. Further, the “Labeling of AD brain sections containing Aβ plaques (autoradiogram)” value in data set [3] (AD brain sections) is on record as “highly dense labeling”. Moreover, the “Labeling of brain sections of control subjects (autoradiogram)” value in data set [3] (control subject brain sections) is “no specific labeling”. Besides, in data set [4] (average of 4 different AD brain homogenates), the “Bmax (saturation binding), average” value is given as 8,811 ± 1,643 fmol/mg protein. Besides, the “Bmax (saturation binding), representative example” value in data set [4] (representative AD brain homogenate, Figure 2) was 7,215 fmol/mg of protein. Further, the Koff in data set [5] (dissociation from Aβ aggregates, AD brain homogenates) stood at 0.00075 ± 0.0001 s⁻¹. The “Specific binding or retention in healthy monkey brain” value in data set [6] (healthy rhesus monkey, no Aβ plaques) is given as “did not display any specific binding or prolonged retention in the brain”. Besides, the “Time of peak activity in cortex” value in data set [6] (rhesus monkey, intravenous 173.9 MBq) was found to be 7 min. For the same molecule, the “Injected dose localized in the brain at the peak” value in data set [6] (rhesus monkey, intravenous 173.9 MBq, estimated) was “about 4.4 % of the injected dose”.
In the case of `Nc1ccc(C=Cc2ccc(OCCOCCOCCF)nc2)cc1` [^18F-AV-160], in the data set “In vivo biodistribution” (healthy mice), the “Brain uptake at 2 min after injection” value was found to be 4.5 %ID/g and the “Brain uptake at 60 min after injection” value came out at 1.8 %ID/g. Besides, the “Metabolite share in plasma” value in data set [2] (mouse plasma, 30 min after intravenous injection of ^18F-AV-45) is “about 48%”.
With `CNc1ccc(/C=C/c2ccc(OCCOCCOCCF)nc2)cc1` [^18F-AV-45, (E)-4-(2-(6-(2-(2-(2-^18F-fluoroethoxy)ethoxy)ethoxy)pyridin-3-yl)vinyl)-N-methyl benzenamine], the Kd in data set [5] (read-out: Kd = Koff/Kon, derived from kinetic measurement) came out at 1.31 nM.
